Assay results from ChEMBL document CHEMBL4118251 (J Med Chem, 2018).
Peptide text beside a SMILES is read from it.

What was measured:
[1] = Solubility in pH 4.5 phosphate buffer at 10 mg/ml after 2 hrs in presence of 0.5% phenol by UPLC-UV analysis; format: physicochemical
[2] = biological target: T1, Glucagon-like peptide 1 receptor (Homo sapiens, UniProt P43220); assay: Agonist activity at human GLP1R expressed in HEK293 cells assessed as cAMP accumulation after 30 mins by HTRF assay; format: functional, cell-based
T1 sequence (P43220 whole entry): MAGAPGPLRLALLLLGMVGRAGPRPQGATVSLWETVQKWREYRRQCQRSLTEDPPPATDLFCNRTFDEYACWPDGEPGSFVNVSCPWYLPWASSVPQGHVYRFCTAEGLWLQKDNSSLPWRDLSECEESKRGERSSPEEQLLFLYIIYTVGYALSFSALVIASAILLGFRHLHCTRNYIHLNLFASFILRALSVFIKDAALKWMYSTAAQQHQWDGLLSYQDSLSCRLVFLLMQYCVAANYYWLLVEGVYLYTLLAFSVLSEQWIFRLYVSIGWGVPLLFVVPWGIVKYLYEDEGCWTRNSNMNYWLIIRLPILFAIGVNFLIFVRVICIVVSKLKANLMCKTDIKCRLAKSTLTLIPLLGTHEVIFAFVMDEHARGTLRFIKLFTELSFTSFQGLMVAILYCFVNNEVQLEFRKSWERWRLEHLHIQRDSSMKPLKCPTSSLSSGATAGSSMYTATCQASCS

[3] = Solubility in pH 4.5 acetate buffer at 10 mg/ml after 2 hrs by UPLC-UV analysis; format: physicochemical
Procedure, shortened: (§1)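 Buffers were 100 mM sodium acetate pH 4.5 or 100 mM sodium phosphate pH 7.4, with or without 0.5% phenol. Solid peptide was dispersed at 10 mg/mL, with content corrected by UPLC-MS and ion chromatography, and gently agitated for 2 h. After centrifugation (15 min, 3000 rcf), the supernatant was diluted 1:10 and quantified by UPLC-UV against a DMSO standard curve.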

[4] = biological target: T2, Gastric inhibitory polypeptide receptor (Homo sapiens, UniProt P48546); assay: Agonist activity at human GIP receptor expressed in HEK293 cells assessed as cAMP accumulation after 30 mins by HTRF assay; format: functional, cell-based
T2 sequence (P48546 whole entry): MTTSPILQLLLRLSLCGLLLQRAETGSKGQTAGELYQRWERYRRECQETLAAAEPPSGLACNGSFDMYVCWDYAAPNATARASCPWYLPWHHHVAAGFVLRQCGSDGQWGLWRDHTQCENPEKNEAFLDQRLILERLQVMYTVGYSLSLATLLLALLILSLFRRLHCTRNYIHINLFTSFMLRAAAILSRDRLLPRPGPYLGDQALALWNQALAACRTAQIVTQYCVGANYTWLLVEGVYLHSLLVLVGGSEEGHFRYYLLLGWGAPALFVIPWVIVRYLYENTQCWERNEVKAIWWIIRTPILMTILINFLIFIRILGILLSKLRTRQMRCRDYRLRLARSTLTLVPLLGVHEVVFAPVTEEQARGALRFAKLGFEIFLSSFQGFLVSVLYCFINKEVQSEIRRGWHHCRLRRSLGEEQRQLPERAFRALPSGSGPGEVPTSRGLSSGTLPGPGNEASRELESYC

[5] = Solubility in pH 4.5 acetate buffer at 10 mg/ml after 2 hrs by UPLC-UV analysis
[6] = Solubility in pH 4.5 acetate buffer at 10 mg/ml after 2 hrs in presence of 0.5% phenol by UPLC-UV analysis; format: physicochemical; procedure, shortened: as §1
Glucagon receptor = Glucagon receptor (Homo sapiens, UniProt P47871); assay: Agonist activity at human glucagon receptor expressed in HEK293 cells assessed as cAMP accumulation after 30 mins by HTRF assay; format: functional, cell-based
Sequence of Glucagon receptor (P47871 whole entry): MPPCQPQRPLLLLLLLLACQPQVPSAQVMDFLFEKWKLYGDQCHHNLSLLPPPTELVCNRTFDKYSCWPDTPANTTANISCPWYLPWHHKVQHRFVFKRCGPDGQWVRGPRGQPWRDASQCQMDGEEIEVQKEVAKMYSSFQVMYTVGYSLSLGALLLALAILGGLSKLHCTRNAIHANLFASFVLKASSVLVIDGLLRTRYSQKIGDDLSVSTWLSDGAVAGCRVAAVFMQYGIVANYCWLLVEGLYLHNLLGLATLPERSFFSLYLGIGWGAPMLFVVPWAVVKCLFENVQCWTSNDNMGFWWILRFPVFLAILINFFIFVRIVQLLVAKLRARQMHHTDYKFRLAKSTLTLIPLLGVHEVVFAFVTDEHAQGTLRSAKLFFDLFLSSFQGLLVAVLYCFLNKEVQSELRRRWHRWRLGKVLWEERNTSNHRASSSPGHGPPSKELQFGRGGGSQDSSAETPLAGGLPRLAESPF

Homo sapiens [7] = species: Homo sapiens; assay: Selectivity ratio of EC50 for human glucagon receptor expressed in HEK293 cells to EC50 for human GLP1R expressed in HEK293 cells; format: cell-based
Procedure, shortened: (§2)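 HEK293 lines stably expressing human or monkey receptor were detached with accutase. Cells were resuspended at 400 000 cells/mL in HBSS/20 mM HEPES/0.1% BSA/2 mM IBMX and exposed to peptide for 30 min at room temperature. cAMP was read by HTRF (665/620 nm) after 1 h lysis.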

Homo sapiens [8] = species: Homo sapiens; assay: Selectivity ratio of EC50 for human GIP receptor expressed in HEK293 cells to EC50 for human GLP1R expressed in HEK293 cells; format: cell-based; procedure, shortened: as §2
[9] = biological target: T1, Glucagon-like peptide 1 receptor; assay: Displacement of [125I]GLP-1 from human GLP1R expressed in HEK293 cell membranes after 180 mins by microbeta counting method
Procedure, shortened: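 Membranes from HEK-293 cells expressing human GLP-1 receptor (1 μg protein/well) were coated on WGA SPA beads. […] The buffer was HEPES pH 7.4 with EDTA, NaCl, MgCl2, CaCl2, protease inhibitors and 0.1% BSA. Plates were read after a 180 min delay.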

Structure (SMILES)	solubility at 2 h [1]	EC50 [2]	solubility at 2 h [3]	EC50 [4]	solubility at 2 h [5]	solubility at 2 h [6]	EC50 (Glucagon receptor)	Ratio EC50 (Homo sapiens [7])	Ratio EC50 (Homo sapiens [8])	IC50 [9]
CCCCCCCCCCCCCCCCC(=O)N[C@@H](CCC(=O)N[C@@H](CCC(=O)NCCCC[C@H](NC(=O)[C@H](CCC(N)=O)NC(=O)[C@H](CCCCN)NC(=O)[C@H](CO)NC(=O)[C@H](CC(C)C)NC(=O)[C@H](CC(=O)O)NC(=O)[C@H](CO)NC(=O)[C@@H](NC(=O)[C@H](Cc1ccccc1)NC(=O)[C@@H](NC(=O)CNC(=O)[C@H](CCC(N)=O)NC(=O)C(C)(C)NC(=O)[C@@H](N)Cc1cnc[nH]1)[C@@H](C)O)[C@@H](C)O)C(=O)N[C@@H](CC(=O)O)C(=O)N[C@@H](CCC(=O)O)C(=O)N[C@@H](CCC(N)=O)C(=O)N[C@@H](CCCNC(=N)N)C(=O)N[C@@H](C)C(=O)N[C@@H](CCCCN)C(=O)N[C@@H](CC(C)C)C(=O)N[C@@H](Cc1ccccc1)C(=O)N[C@H](C(=O)N[C@@H](CCC(=O)O)C(=O)N[C@@H](Cc1c[nH]c2ccccc12)C(=O)N[C@@H](CC(C)C)C(=O)NC(C)(C)C(=O)N[C@@H](C)C(=O)NCC(=O)NCC(=O)N1CCC[C@H]1C(=O)N[C@@H](CO)C(=O)N[C@@H](CO)C(=O)NCC(=O)N[C@@H](C)C(=O)N1CCC[C@H]1C(=O)N1CCC[C@H]1C(=O)N1CCC[C@H]1C(=O)N[C@@H](CO)C(N)=O)[C@@H](C)CC)C(=O)O)C(=O)O	≥ 10000 µg/mL	0.0022 nM	≥ 10000 µg/mL	2.03 nM	≥ 10000 µg/mL	1200 µg/mL	0.0276 nM	13		
CCCCCCCCCCCCCCCCC(=O)N[C@@H](CCC(=O)NCCCC[C@H](NC(=O)[C@H](CCC(N)=O)NC(=O)[C@H](CCCCN)NC(=O)[C@H](CO)NC(=O)[C@H](CC(C)C)NC(=O)[C@H](CC(=O)O)NC(=O)[C@H](CO)NC(=O)[C@@H](NC(=O)[C@H](Cc1ccccc1)NC(=O)[C@@H](NC(=O)CNC(=O)[C@H](CCC(N)=O)NC(=O)C(C)(C)NC(=O)[C@@H](N)Cc1cnc[nH]1)[C@@H](C)O)[C@@H](C)O)C(=O)N[C@@H](CC(=O)O)C(=O)N[C@@H](CCC(=O)O)C(=O)N[C@@H](CCC(N)=O)C(=O)N[C@@H](CCCNC(=N)N)C(=O)N[C@@H](C)C(=O)N[C@@H](CCCCN)C(=O)N[C@@H](CC(C)C)C(=O)N[C@@H](Cc1ccccc1)C(=O)N[C@H](C(=O)N[C@@H](CCC(=O)O)C(=O)N[C@@H](Cc1c[nH]c2ccccc12)C(=O)N[C@@H](CC(C)C)C(=O)NC(C)(C)C(=O)N[C@@H](C)C(=O)NCC(=O)NCC(=O)N1CCC[C@H]1C(=O)N[C@@H](CO)C(=O)N[C@@H](CO)C(=O)NCC(=O)N[C@@H](C)C(=O)N1CCC[C@H]1C(=O)N1CCC[C@H]1C(=O)N1CCC[C@H]1C(=O)N[C@@H](CO)C(N)=O)[C@@H](C)CC)C(=O)O		0.0064 nM		1.16 nM			0.0154 nM		181	
CC[C@H](C)[C@H](NC(=O)[C@H](Cc1ccccc1)NC(=O)[C@H](CC(C)C)NC(=O)[C@H](CCCCN)NC(=O)[C@H](C)NC(=O)[C@H](CS)NC(=O)[C@H](CCC(N)=O)NC(=O)[C@H](CCC(=O)O)NC(=O)[C@H](CC(=O)O)NC(=O)[C@H](CC(C)C)NC(=O)[C@H](CCC(N)=O)NC(=O)[C@H](CCCCN)NC(=O)[C@H](CO)NC(=O)[C@H](CC(C)C)NC(=O)[C@@H](N)CC(=O)O)C(=O)N[C@@H](CCC(=O)O)C(=O)N[C@@H](Cc1c[nH]c2ccccc12)C(=O)N[C@@H](CC(C)C)C(=O)N[C@@H](C)C(=O)N[C@@H](C)C(=O)NCC(=O)NCC(=O)N1CCC[C@H]1C(=O)N[C@@H](CO)C(=O)N[C@@H](CO)C(=O)NCC(=O)N[C@@H](C)C(=O)N1CCC[C@H]1C(=O)N1CCC[C@H]1C(=O)N1CCC[C@H]1C(=O)N[C@@H](CS)C(N)=O (H-DLSKQLDEQCAKLFIEWLAAGGPSSGAPPPC-NH2)				> 100000 nM						1130 nM
CC[C@H](C)[C@H](NC(=O)[C@H](Cc1ccccc1)NC(=O)[C@H](CC(C)C)NC(=O)[C@H](CCCCN)NC(=O)[C@H](C)NC(=O)[C@H](CCCNC(=N)N)NC(=O)[C@H](CCC(N)=O)NC(=O)[C@H](CCC(=O)O)NC(=O)[C@H](CC(=O)O)NC(=O)[C@H](CC(C)C)NC(=O)[C@H](CCC(N)=O)NC(=O)[C@H](CCCCN)NC(=O)[C@H](CO)NC(=O)[C@H](CC(C)C)NC(=O)[C@H](CC(=O)O)NC(=O)[C@H](CO)NC(=O)[C@@H](NC(=O)[C@H](Cc1ccccc1)NC(=O)[C@@H](NC(=O)CNC(=O)[C@H](CCC(N)=O)NC(=O)C(C)(C)NC(=O)[C@@H](N)Cc1cnc[nH]1)[C@@H](C)O)[C@@H](C)O)C(=O)N[C@@H](CCC(=O)O)C(=O)N[C@@H](Cc1c[nH]c2ccccc12)C(=O)N[C@@H](CC(C)C)C(=O)NC(C)(C)C(=O)N[C@@H](C)C(=O)NCC(=O)NCC(=O)N1CCC[C@H]1C(=O)N[C@@H](CO)C(=O)N[C@@H](CO)C(=O)NCC(=O)N[C@@H](C)C(=O)N1CCC[C@H]1C(=O)N1CCC[C@H]1C(=O)N1CCC[C@H]1C(=O)N[C@@H](CO)C(N)=O										26 nM
CCCCCCCCCCCCCCCCCCC(=O)N[C@@H](CCC(=O)NCCCC[C@H](NC(=O)[C@H](CCC(N)=O)NC(=O)[C@H](CCCCN)NC(=O)[C@H](CO)NC(=O)[C@H](CC(C)C)NC(=O)[C@H](CC(=O)O)NC(=O)[C@H](CO)NC(=O)[C@@H](NC(=O)[C@H](Cc1ccccc1)NC(=O)[C@@H](NC(=O)CNC(=O)[C@H](CCC(N)=O)NC(=O)C(C)(C)NC(=O)[C@@H](N)Cc1cnc[nH]1)[C@@H](C)O)[C@@H](C)O)C(=O)N[C@@H](CC(=O)O)C(=O)N[C@@H](CCC(=O)O)C(=O)N[C@@H](CCC(N)=O)C(=O)N[C@@H](CCCNC(=N)N)C(=O)N[C@@H](C)C(=O)N[C@@H](CCCCN)C(=O)N[C@@H](CC(C)C)C(=O)N[C@@H](Cc1ccccc1)C(=O)N[C@H](C(=O)N[C@@H](CCC(=O)O)C(=O)N[C@@H](Cc1c[nH]c2ccccc12)C(=O)N[C@@H](CC(C)C)C(=O)NC(C)(C)C(=O)N[C@@H](C)C(=O)NCC(=O)NCC(=O)N1CCC[C@H]1C(=O)N[C@@H](CO)C(=O)N[C@@H](CO)C(=O)NCC(=O)N[C@@H](C)C(=O)N1CCC[C@H]1C(=O)N1CCC[C@H]1C(=O)N1CCC[C@H]1C(=O)N[C@@H](CO)C(N)=O)[C@@H](C)CC)C(=O)O		0.0014 nM		0.102 nM			0.0067 nM	5	73	
